{"source": "paper PMC9231628", "about": "(Proceedings of the National Academy of Sciences of the …, 2022)", "key": {"monarch Na+/K+-ATPase": {"target": "monarch Na+/K+-ATPase (Danaus plexippus, UniProt K0G7C4)", "sequence (K0G7C4 1-1009)": "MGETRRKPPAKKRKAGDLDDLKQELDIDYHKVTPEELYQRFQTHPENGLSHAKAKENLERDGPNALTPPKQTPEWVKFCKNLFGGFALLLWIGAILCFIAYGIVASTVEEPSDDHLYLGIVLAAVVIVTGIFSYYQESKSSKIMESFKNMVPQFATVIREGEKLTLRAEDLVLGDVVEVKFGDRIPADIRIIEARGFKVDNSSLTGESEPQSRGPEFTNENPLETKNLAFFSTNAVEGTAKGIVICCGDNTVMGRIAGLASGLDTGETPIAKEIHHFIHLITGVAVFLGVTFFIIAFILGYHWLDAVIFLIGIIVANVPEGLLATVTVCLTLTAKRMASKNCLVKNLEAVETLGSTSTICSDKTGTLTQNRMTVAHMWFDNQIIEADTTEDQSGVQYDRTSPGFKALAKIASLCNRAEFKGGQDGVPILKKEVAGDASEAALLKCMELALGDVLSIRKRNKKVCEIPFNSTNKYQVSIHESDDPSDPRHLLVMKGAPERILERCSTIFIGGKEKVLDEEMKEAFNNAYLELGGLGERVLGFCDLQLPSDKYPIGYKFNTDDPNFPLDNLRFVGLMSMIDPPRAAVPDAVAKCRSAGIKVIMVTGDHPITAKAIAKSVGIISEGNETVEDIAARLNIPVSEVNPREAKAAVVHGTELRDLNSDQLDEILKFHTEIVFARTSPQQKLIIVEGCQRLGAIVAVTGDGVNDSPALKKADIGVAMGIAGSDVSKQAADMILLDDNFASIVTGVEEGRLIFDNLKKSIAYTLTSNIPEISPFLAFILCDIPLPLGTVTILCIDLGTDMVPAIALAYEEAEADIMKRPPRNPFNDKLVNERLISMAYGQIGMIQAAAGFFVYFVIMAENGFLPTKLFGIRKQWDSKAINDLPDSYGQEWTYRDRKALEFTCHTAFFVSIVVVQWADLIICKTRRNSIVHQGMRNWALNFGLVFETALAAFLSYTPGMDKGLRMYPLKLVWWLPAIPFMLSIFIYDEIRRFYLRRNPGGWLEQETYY", "details": "monarch enzyme; cited from earlier work"}, "monarch butterflies": {"test_system": "monarch butterflies", "details": "cited from earlier work"}, "Oncopeltus Na+/K+-ATPase": {"test_system": "Oncopeltus Na+/K+-ATPase", "test": "Na+/K+-ATPase inhibition assay, Oncopeltus neural enzyme", "format": "biochemical, Oncopeltus fasciatus", "details": "from Fig. 3", "procedure,_shortened": "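Neural-tissue enzyme; stocks in 20% DMSO/H₂O (5 mM, or 1 mM for one test compound). Six-point 1/10 dilution series, diluted 1:5 into Tris-buffered ATP, NaCl, KCl, MgCl₂ plus enzyme; 37 °C, 20 min, shaking. Stopped with 10% SDS; Pi by Taussky–Shorr at 700 nm. Background: 10 mM ouabain, no KCl. IC50 from four-parameter logistic mixed model; ratios use monarch enzyme or ouabain IC50s.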"}, "Oncopeltus fasciatus": {"test_system": "Oncopeltus fasciatus", "test": "Laboratory rearing on A. syriaca seeds: sequestration of seed cardenolides", "format": "in vivo", "details": "bugs reared on A. syriaca seeds from Ithaca, NY", "procedure,_shortened": "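Field-collected Oncopeltus (Ithaca, NY) reared on a pooled A. syriaca seed lot for fewer than five generations. Whole adults and seeds, 50 mg ground freeze-dried each, extracted in methanol with 20 µg digitoxin internal standard. Analysed by C18 HPLC-UV (acetonitrile/water gradient, 218 nm), with cardenolides taken as peaks with a 214–222 nm maximum. Quantified by peak area against digitoxin on a dry-mass basis; HRMS for identification.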"}}}
{"molecule": "C[C@@H]1C[C@@]2(NCCS2)[C@]2(O)O[C@@H]3C[C@@]4(C=O)[C@@H](CC[C@@H]5[C@@H]4CC[C@]4(C)[C@@H](C6=CC(=O)OC6)CC[C@]54O)C[C@H]3O[C@@H]2O1", "note": "[Voruscharin, voruscharin]", "values": [{"measurement": "IC50", "setting": "monarch Na+/K+-ATPase", "value": 2000, "unit": "nM"}, {"measurement": "effect on monarch growth", "setting": "monarch butterflies", "value": "negatively impacts monarch growth"}]}
{"molecule": "C[C@@H]1O[C@@H](O[C@H]2C[C@@H](O)[C@]3(CO)[C@H]4[C@H](O)C[C@]5(C)[C@@H](C6=CC(=O)OC6)CC[C@]5(O)[C@@H]4CC[C@]3(O)C2)[C@H](O)[C@H](O)[C@H]1O", "note": "[Ouabain, ouabain]", "values": [{"measurement": "advantage (tolerance) of Oncopeltus enzyme over monarchs", "setting": "Oncopeltus Na+/K+-ATPase", "value": 2, "unit": "fold"}]}
{"molecule": "Aspecioside A", "values": [{"measurement": "share of the total cardenolides in bugs", "setting": "Oncopeltus fasciatus", "value": 33, "unit": "%"}]}
